SIAE primary – inhibitors of human sialic acid acetylesterase SIAE; Q9HAT2; inhibition, % at 9.66 µM; 370,000 compounds, 0.69% hits; SIAE FP-Rh probe binding, fluorescence polarization;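 active = inhibition above a cutoff: mean of compounds within the control limits plus 3 SD of those, cut at about 17% in these data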;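 note: 0% = plate median of compound wells and 100% = probe without SIAE protein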
Target sequence (Q9HAT2 whole entry, looked up): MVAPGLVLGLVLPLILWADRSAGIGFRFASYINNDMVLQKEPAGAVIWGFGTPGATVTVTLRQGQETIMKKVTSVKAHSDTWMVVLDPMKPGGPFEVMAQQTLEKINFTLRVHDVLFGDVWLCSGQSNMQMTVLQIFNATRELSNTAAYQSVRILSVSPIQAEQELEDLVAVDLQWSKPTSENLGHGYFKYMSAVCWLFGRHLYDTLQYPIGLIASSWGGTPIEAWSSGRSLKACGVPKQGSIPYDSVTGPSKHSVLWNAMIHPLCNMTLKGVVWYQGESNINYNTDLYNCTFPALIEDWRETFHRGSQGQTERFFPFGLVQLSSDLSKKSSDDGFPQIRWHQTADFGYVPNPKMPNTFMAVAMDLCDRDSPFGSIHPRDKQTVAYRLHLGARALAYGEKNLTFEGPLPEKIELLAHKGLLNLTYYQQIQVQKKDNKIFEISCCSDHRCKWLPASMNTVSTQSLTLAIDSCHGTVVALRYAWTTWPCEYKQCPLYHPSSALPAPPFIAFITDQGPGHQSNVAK
rCAG RNA binder – molecules binding r(CAG) RNA repeats | 370,000 compounds, 1.3% hits | r(CAG) RNA repeat, TO-PRO-1 dye displacement fluorescence | inhibition, % at 3 µM;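 active = inhibition above the plate cutoff, the mean of all test compounds on that plate plus 3 SD, cut at about 35% in these data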;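 note: 0% = DMSO alone and 100% = 100 µM mitoxantrone as full dye displacement; higher means more dye released from RNA so lower well fluorescence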
HTRA1 inh – HTRA1 (human) protease inhibition. inhibition, % at 5.96 µM. 340,000 compounds, 0.5% hits. recombinant HTRA1, FP-rhodamine activity-based probe, fluorescence polarization. Q92743. AID 504803; in the data active = inhibition above about 36%;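 note: 0% = enzyme with DMSO and 100% = wells lacking enzyme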
TCR-CD3 inh – human TCR-CD3 binding inhibition; TAMRA-labeled TCR probe fluorescence, biochemical; inhibition, % at 9.4 µM; 360,000 compounds, 0.37% hits; AID 651800; in the data active = inhibition above about 19%;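 note: recombinant mutant TCR 2C K166C tagged with TAMRA read by polarization; 0% = receptor in buffer alone and 100% = receptor with positive control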
PRMT1 inh – blocks human protein arginine methyltransferase 1; recombinant PRMT1, activity-based probe fluorescence polarization; inhibition, % at 2.79 µM; 370,000 compounds, 1.3% hits;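 active = inhibition above about 21% made by adding two undisclosed values, limit read from the data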
ABHD4 inh – ABHD4 (mouse) inhibition, primary FP screen; inhibition, % at 8.92 µM; AID 720543; 370,000 compounds, 0.54% hits; purified mABHD4, FP-Rh probe fluorescence polarization;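 active = inhibition exceeding the mean over every tested compound plus 3 SD, cut at about 30% in these data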;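 note: 0% = plate median of compound wells and 100% = S159A mutant with DMSO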
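Test system: mouse ABHD4 enzyme, wild type. Reagent: FP-Rh fluorescent activity-based probe, added after compound pre-incubation. Timing: pre-incubation 45 min, probe exposure 60 min, at 25 °C. Technique: FP readout, ex 525 nm / em 598 nm. Benchmarks: high control S159A mutant with DMSO, low control median of compound wells.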
HTRA1 inh conf – HTRA1 (human) inhibition, confirmation. shares compounds with HTRA1 inh. recombinant HTRA1, FP-rhodamine activity-based probe, fluorescence polarization. inhibition, % at 5.96 µM. 1,600 compounds, 66% hits;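 active = mean inhibition over three repeats above a set limit taken from the earlier primary screen, cut at about 37% in these data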;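 note: 0% = HTRA1 with DMSO and 100% = wells lacking HTRA1; inhibitors block probe binding so polarization drops and inhibition rises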
* = called active by the depositor; x = not tested or not shown. This is a sample that favours compounds with a hit; in the whole collection about 3.5% have one here.

SMILES | SIAE primary | rCAG RNA binder | HTRA1 inh | TCR-CD3 inh | PRMT1 inh | ABHD4 inh | HTRA1 inh conf
CCOC(=O)Cc1csc(NC(=O)NC2(C(F)(F)F)Oc3ccc(Cl)cc3O2)n1 (stereo not drawn) | -4 | 0 | 16 | 9 | 3 | 17 | x
CCOc1ccc2c(ccc(/C=C/c3cc(C)c4cccnc4c3O)[n+]2C)c1 | x | x | 64* | x | x | x | 90*
CC1CCCCC1NC(=O)COC(=O)c1c2c(nc3ccccc13)/C(=C\c1ccco1)CC2 (stereo not drawn) | 12 | 54* | 57* | 6 | 14 | 33* | 4
COC(=O)[C@H](CC(C)C)N(Cc1cn(Cc2ccc(C)cc2)nn1)S(=O)(=O)c1ccccc1Br | -7 | 2 | x | x | 2 | -1 | x
CC(C)(C)C(=O)Nc1ccc(Sc2ccc([N+](=O)[O-])cc2)cc1 | 8 | -2 | -26 | 4 | -1 | -44 | x
CCCCC(=O)Nc1ccc(N2CCCC2)cc1 | 2 | 3 | 44* | 0 | 1 | 5 | 38*
Clc1ccc(-c2nnc(Sc3nc4ccccc4o3)c3ccccc23)cc1 | -1 | 2 | 137* | 4 | -4 | -4 | -5
Cc1cc(C)cc(C(=O)Nc2ccc(N3CCCC3)cc2)c1 | 1 | 3 | 39* | 2 | 4 | 11 | 11
O=S1(=O)c2c(cccc2N2CCC[C@@H]2CO)O[C@@H]2CCN1C2 | 9 | 2 | x | x | 1 | 2 | x
CCOc1c(OC(C)=O)ccc(/C=C/c2ccc3cccc(OC(C)=O)c3n2)c1[N+](=O)[O-] | x | x | 37* | x | x | x | 27
O=C(COc1ccccc1[N+](=O)[O-])N/N=C/c1ccc(O)c([N+](=O)[O-])c1 | 1 | 12 | 4 | 8 | 1 | 20 | x
COCC(=O)Nc1ccc(Nc2ccccc2)cc1 | 7 | -1 | 47* | 1 | 0 | 0 | 40*
O=C(/C=C/c1ccco1)Nc1sc2c(c1C(=O)O)CCC2 | -9 | 27 | 8 | 3 | 11 | 17 | x
O=C(CCNS(=O)(=O)c1ccccc1)NNC(=O)C1COc2ccccc2O1 (stereo not drawn) | 2 | 0 | 3 | 1 | 6 | 3 | x
CC1(OC(=O)C2CCCC2)C(=O)C=C2C=C(c3ccsc3)N(Cc3ccccc3)C=C2C1=O (stereo not drawn) | 5 | 4 | 38* | -3 | 7 | 24 | 31
COc1cc(CNn2cn[nH]c2=S)cc(Cl)c1OCc1ccc(F)cc1 | 12 | 17 | -4 | -3 | 11 | -5 | x
Cn1c(=O)c2[nH]c(SCC(=O)NCCc3ccc(F)cc3)nc2n(C)c1=O | 4 | 2 | x | x | -1 | 1 | x
O=C(C1CCCCC1)n1ccc2ccc(-c3ccc4ccn(Cc5ccccc5)c4c3)cc21 | -3 | 12 | x | x | 0 | 7 | x
Cn1nc(-c2ccc(OCC(N)=O)cc2)c2ccccc2c1=O | 0 | -2 | -1 | -1 | 1 | 2 | x
CCCCN(Cc1nc2ccccc2c(=O)[nH]1)C(=O)c1nn(C)c(=O)c2ccccc12 | -2 | 2 | 85* | 0 | 5 | 0 | 0
CC(COc1ccc(CC#N)cc1)CN1CCC(C(O)(c2ccccc2)c2ccccc2)CC1 (stereo not drawn) | 2 | 1 | x | x | 1 | 0 | x
Cc1cccc2cc(-c3ccccc3)c(-c3ccccc3)c[n+]12 | 1 | 4 | 56* | 3 | 4 | 17 | 74*
COc1ccc(-c2ccc(C(c3c(C)[nH][nH]c3=O)c3c(C)[nH][nH]c3=O)o2)c([N+](=O)[O-])c1 | 7 | 22 | 6 | 5 | 4 | 11 | x
O=C(NCc1ccccc1)c1ccc2c(=O)n(CC3CCCO3)c(=S)[nH]c2c1 (stereo not drawn) | 0 | -2 | -8 | -6 | 1 | -9 | x
O=C(NC(=S)NNC(=O)c1ccccc1O)c1cccs1 | 16 | 12 | 56* | 19 | -2 | 12 | 54*
SMILES | SIAE primary | rCAG RNA binder | HTRA1 inh | TCR-CD3 inh | PRMT1 inh | ABHD4 inh | HTRA1 inh conf
CC1(OC(=O)C2CCCC2)C(=O)C=C2C=C(c3ccsc3)N(c3ccccc3)C=C2C1=O (stereo not drawn) | 6 | 19 | 39* | -3 | 7 | 20 | 32
c1ccc(-c2nnc(-c3ccccn3)nc2NC2CCCCC2)cc1 | -1 | -2 | 65* | 0 | -2 | 5 | 80*
COc1ccc(/C(C)=N/Nc2cccc(C(=O)O)c2)cc1OC | 3 | 3 | -4 | 9 | 2 | 9 | x
O=c1[nH]c2c(s1)C(c1ccc(O)cc1)C1C3CCC(C3)C1S2 (stereo not drawn) | 3 | 22 | -64 | 7 | 4 | -12 | x
CCOC(=O)COn1c(=O)c(-c2cccs2)[n+]([O-])c2ccccc21 | 0 | 2 | 42* | -7 | 8 | 8 | 10
CCN(CC)c1ccc(N)cc1 | x | x | 44* | x | x | x | 66*
CCOC(=O)N1CCN(S(=O)(=O)c2ccc(C(=O)NNc3nc4ccc(Cl)cc4s3)cc2)CC1 | x | x | 51* | x | x | x | 78*
Cc1cccc(NC(=O)c2cccc(NS(=O)(=O)c3ccc(Cl)cc3)c2)c1 | x | x | -66 | x | x | x | x
NC(=Nc1nc(-c2ccccn2)cc2ccccc12)c1ccccn1 | -1 | 2 | 69* | -3 | -1 | 7 | 78*
C=CCN(CC#CC1=CCCCC1)Cc1ccc(OC)cc1OC | 3 | -3 | x | x | -2 | 1 | x
CCOC(=O)C1(C)C=C(Nc2ccc(OC)cc2)C(=O)N1c1ccc(OC)cc1 (stereo not drawn) | 11 | 0 | 2 | 2 | -4 | 4 | x
COc1cc(NCCCCCCN)c2ncccc2c1OC | 7 | 7 | 38* | 14 | 4 | 40* | 39*
COC(=O)[C@]12C[C@H](CC(=O)NCc3cccs3)C(=O)N(Cc3ccccc3)C1=C[C@H](C(C)(C)C)O[C@@H]2C | -3 | 1 | x | 4 | -2 | 0 | x
Cc1ccc(OCC(=O)Nc2ccc(S(=O)(=O)Nc3cc(C)nc(C)n3)cc2)c(C)c1 | -6 | 17 | 2 | 3 | 1 | -2 | x
Cc1ccccc1C(C)NS(=O)(=O)c1ccc2c(c1)OCCO2 (stereo not drawn) | -3 | -1 | 40* | 3 | -1 | 1 | 34
Cc1ccc(CN2CCCCC(NC(=O)C(C)(C)C)C2=O)cc1 (stereo not drawn) | 0 | 0 | x | x | -1 | 3 | x
O=C(Oc1c(Cl)cc(Cl)c2cccnc12)c1cccc([N+](=O)[O-])c1 | x | x | 55* | x | x | x | 40*
Oc1ccc2ccccc2c1C=Nc1ccccc1Br | 1 | 0 | 2 | -3 | 9 | -1 | x
O=C(CN1C(=O)CCSc2ccccc21)Nc1ccc(Cl)c(Cl)c1 | -6 | 6 | x | x | 1 | -10 | x
